biological target: Thymidylate synthase (Homo sapiens, UniProt P04818); test: Inhibition of purified human thymidylate synthase (TS) isolated from an Escherichia coli harboring a plasmid with thy A gene cloned from SV40 transformed human fibroblast cells
How it was run: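 Purified recombinant human TS, expressed in E. coli from a thyA gene cloned from SV40-transformed human fibroblasts. Inhibition was measured by a modified tritium-release assay. Ki was estimated by treating compounds as tight-binding noncompetitive inhibitors.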

Thymidylate synthase, sequence (P04818 whole entry): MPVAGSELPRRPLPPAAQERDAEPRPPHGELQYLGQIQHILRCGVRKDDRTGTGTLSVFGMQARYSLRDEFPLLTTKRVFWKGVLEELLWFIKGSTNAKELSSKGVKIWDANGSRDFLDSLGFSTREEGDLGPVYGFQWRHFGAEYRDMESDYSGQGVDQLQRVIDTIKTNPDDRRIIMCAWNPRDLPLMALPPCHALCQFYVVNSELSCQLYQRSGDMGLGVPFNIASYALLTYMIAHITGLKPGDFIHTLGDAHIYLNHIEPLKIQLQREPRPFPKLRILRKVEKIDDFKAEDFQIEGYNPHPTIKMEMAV

Row | Ki | Structure (SMILES)
1 | 20 nM | Nc1nc(O)c2c(ccc3ccc(Br)cc32)n1
2 | 16400 nM | Nc1nc2ccc3cc(S(=O)(=O)Nc4ccc(C(=O)N[C@@H](CCC(=O)O)C(=O)O)cc4)c(Br)cc3c2c(=O)[nH]1
3 | 100 nM | Nc1nc(O)c2c(ccc3ccc(NS(=O)(=O)c4ccc(C(=O)N[C@@H](CCC(=O)O)C(=O)O)cc4)cc32)n1

Reference: BindingDB's records for doi:10.1021/jm00074a030 (Wellcome Research Laboratories, 1993)
